Test results taken from ChEMBL document CHEMBL1148345, “Hydrophobic acetal and ketal derivatives of mannopeptimycin-alpha and desmethylhexahydromannopeptimycin-alpha: semisynthetic glycopeptides with potent activity against Gram-positive bacteria” (2004).
≈ marks a conversion by molar mass, not a printed value.

Key:
Format in all cases: functional
[1] = system: Staphylococcus; assay: In vitro minimum inhibitory concentration against Staphylococcus species; Range is 0.5-2 ug/mL
[2] = system: Enterococcus; assay: In vitro minimum inhibitory concentration against Enterococcus species; Range is 2-4 ug/mL
[3] = system: Streptococcus; assay: In vitro minimum inhibitory concentration against Streptococcus species
[4] = system: Staphylococcus aureus; assay: Effective dose of compound against […] Smith (GC 4543) in mice
Procedure, shortened: (§1)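 Murine protection models against S. aureus Smith (GC 4543) and E. faecalis (GC 6189). Compounds dosed in D5W (5% dextrose in water); vancomycin dosed in saline. Five dosages, five mice per dosage level. ED50 in mg/kg reported as the pooled mean from at least three separate tests.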

[5] = system: Enterococcus; assay: In vitro minimum inhibitory concentration against Enterococcus species; Range is 0.5-2 ug/mL
[6] = system: Staphylococcus; assay: In vitro minimum inhibitory concentration against Staphylococcus species
[7] = system: Enterococcus faecalis; assay: Effective dose of compound against Enterococcus faecalis (GC 6189) in mice; procedure, shortened: as §1
[8] = system: Streptococcus; assay: In vitro minimum inhibitory concentration against Streptococcus species; Range is 0.12-0.25 ug/mL
[9] = system: Staphylococcus; assay: In vitro minimum inhibitory concentration against Staphylococcus species; Range is 0.5-1 ug/mL
[10] = system: Enterococcus; assay: In vitro minimum inhibitory concentration against Enterococcus species (in vitro); Range is 1-2 ug/mL
[11] = system: Staphylococcus; assay: In vitro minimum inhibitory concentration against Staphylococcus species; Range is 1-2 ug/mL
[12] = system: Streptococcus; assay: In vitro minimum inhibitory concentration against Streptococcus species; Range is 0.06-0.12 ug/mL
[13] = system: Enterococcus; assay: In vitro minimum inhibitory concentration against Enterococcus species; Range is 0.5-4 ug/mL
[14] = system: Enterococcus; assay: In vitro minimum inhibitory concentration against Enterococcus species; Range is 0.5-1 ug/mL
[15] = system: Staphylococcus; assay: In vitro minimum inhibitory concentration against Staphylococcus species; Range is 0.25-1 ug/mL
[16] = system: Streptococcus; assay: In vitro minimum inhibitory concentration against Streptococcus species; Range is 0.06-0.25 ug/mL
[17] = system: Enterococcus; assay: In vitro minimum inhibitory concentration against Enterococcus species; Range is 1-2 ug/mL
[18] = system: Enterococcus; assay: In vitro minimum inhibitory concentration against Enterococcus species
[19] = system: Staphylococcus; assay: In vitro minimum inhibitory concentration against Staphylococcus species; Range is 1-4 ug/mL
[20] = system: Enterococcus; assay: In vitro minimum inhibitory concentration against Enterococcus species; Range is 4-8 ug/mL
[21] = system: Staphylococcus; assay: In vitro minimum inhibitory concentration against Staphylococcus species; Range is 0.06-0.12 ug/mL
[22] = system: Enterococcus; assay: In vitro minimum inhibitory concentration against Enterococcus species; Range is 0.12-0.25 ug/mL
[23] = system: Streptococcus; assay: In vitro minimum inhibitory concentration against Streptococcus species; Range is 0.12-1 ug/mL
[24] = system: Streptococcus; assay: In vitro minimum inhibitory concentration against Streptococcus species; Range is 0.12-0.5 ug/mL
[25] = system: Enterococcus; assay: In vitro minimum inhibitory concentration against Enterococcus species; Range is 0.5-128 ug/mL

NC1=NC[C@@H]([C@H](O)[C@@H]2NC(=O)[C@@H](Cc3ccc(O[C@H]4O[C@H](CO)[C@@H](O[C@H]5O[C@@H]6COC(c7ccccc7)O[C@H]6[C@H](O)[C@@H]5O)[C@H](O)[C@@H]4O)cc3)NC(=O)C(CC3CCCCC3)NC(=O)CNC(=O)[C@H](CO)NC(=O)[C@@H]([C@@H](O)[C@@H]3CN=C(N)N3[C@H]3O[C@H](CO)[C@@H](O)[C@H](O)[C@@H]3O)NC2=O)N1 (stereo not given in full)
MIC [1]: 2 µg/mL (≈ 1.45 µM)
MIC [2]: 4 µg/mL (≈ 2.91 µM)
MIC [3]: ≤ 0.12 µg/mL

C[C@@H](c1ccccc1)C1NC(=O)CNC(=O)[C@H](CO)NC(=O)[C@@H]([C@@H](O)[C@@H]2CN=C(N)N2[C@H]2O[C@H](CO)[C@@H](O)[C@H](O)[C@@H]2O)NC(=O)[C@H]([C@@H](O)[C@@H]2CN=C(N)N2)NC(=O)[C@@H](Cc2ccc(O[C@H]3O[C@H](CO)[C@@H](O[C@H]4O[C@@H]5COC(C6CCCCC6)O[C@H]5[C@H](O)[C@@H]4O)[C@H](O)[C@@H]3O)cc2)NC1=O (stereo not given in full)
ED50 [4]: 0.07 mg/kg
MIC [5]: 2 µg/mL (≈ 1.44 µM)
MIC [6]: 1 µg/mL (≈ 0.72 µM)
MIC [3]: ≤ 0.12 µg/mL
ED50 [7]: 0.19 mg/kg

C[C@@H](c1ccccc1)C1NC(=O)CNC(=O)[C@H](CO)NC(=O)[C@@H]([C@@H](O)[C@@H]2CN=C(N)N2[C@H]2O[C@H](CO)[C@@H](O)[C@H](O)[C@@H]2O)NC(=O)[C@H]([C@@H](O)[C@@H]2CN=C(N)N2)NC(=O)[C@@H](Cc2ccc(O[C@H]3O[C@H](CO)[C@@H](O[C@H]4O[C@@H]5COC(c6ccccc6)O[C@H]5[C@H](O)[C@@H]4O)[C@H](O)[C@@H]3O)cc2)NC1=O (stereo not given in full)
MIC [1]: 2 µg/mL (≈ 1.45 µM)
ED50 [4]: 0.19 mg/kg
MIC [8]: ≤ 0.25 µg/mL
MIC [2]: 4 µg/mL (≈ 2.89 µM)
ED50 [7]: 0.39 mg/kg

CCCCCC1OC[C@H]2O[C@H](O[C@H]3[C@H](O)[C@H](O)[C@@H](Oc4ccc(C[C@H]5NC(=O)C([C@@H](C)c6ccccc6)NC(=O)CNC(=O)[C@H](CO)NC(=O)[C@@H]([C@@H](O)[C@@H]6CN=C(N)N6[C@H]6O[C@H](CO)[C@@H](O)[C@H](O)[C@@H]6O)NC(=O)[C@H]([C@@H](O)[C@@H]6CN=C(N)N6)NC5=O)cc4)O[C@@H]3CO)[C@@H](O)[C@@H](O)[C@@H]2O1 (stereo not given in full)
MIC [9]: ≤ 1 µg/mL
MIC [10]: 2 µg/mL (≈ 1.45 µM)
MIC [3]: ≤ 0.5 µg/mL

C[C@@H](c1ccccc1)C1NC(=O)CNC(=O)[C@H](CO)NC(=O)[C@@H]([C@@H](O)[C@@H]2CN=C(N)N2[C@H]2O[C@H](CO)[C@@H](O)[C@H](O)[C@@H]2O)NC(=O)[C@H]([C@@H](O)[C@@H]2CN=C(N)N2)NC(=O)[C@@H](Cc2ccc(O[C@H]3O[C@H](CO)[C@@H](O[C@H]4O[C@@H]5COC(CC6CCCCC6)O[C@H]5[C@H](O)[C@@H]4O)[C@H](O)[C@@H]3O)cc2)NC1=O (stereo not given in full)
MIC [11]: 2 µg/mL (≈ 1.43 µM)
MIC [2]: 4 µg/mL (≈ 2.85 µM)
MIC [12]: ≤ 0.12 µg/mL

NC1=NC[C@@H]([C@H](O)[C@@H]2NC(=O)[C@@H](Cc3ccc(O[C@H]4O[C@H](CO)[C@@H](O[C@H]5O[C@@H]6COC(Cc7ccccc7)O[C@H]6[C@H](O)[C@@H]5O)[C@H](O)[C@@H]4O)cc3)NC(=O)C(CC3CCCCC3)NC(=O)CNC(=O)[C@H](CO)NC(=O)[C@@H]([C@@H](O)[C@@H]3CN=C(N)N3[C@H]3O[C@H](CO)[C@@H](O)[C@H](O)[C@@H]3O)NC2=O)N1 (stereo not given in full)
MIC [13]: 4 µg/mL (≈ 2.88 µM)
MIC [11]: 2 µg/mL (≈ 1.44 µM)
MIC [12]: ≤ 0.12 µg/mL

C[C@@H](c1ccccc1)C1NC(=O)CNC(=O)[C@H](CO)NC(=O)[C@@H]([C@@H](O)[C@@H]2CN=C(N)N2[C@H]2O[C@H](CO)[C@@H](O)[C@H](O)[C@@H]2O)NC(=O)[C@H]([C@@H](O)[C@@H]2CN=C(N)N2)NC(=O)[C@@H](Cc2ccc(O[C@H]3O[C@H](CO)[C@@H](O[C@H]4O[C@@H]5COC6(O[C@H]5[C@H](O)[C@@H]4O)C4CC5CC(C4)CC6C5)[C@H](O)[C@@H]3O)cc2)NC1=O (stereo not given in full)
MIC [14]: 1 µg/mL (≈ 0.701 µM)
ED50 [4]: 0.04 mg/kg
MIC [15]: 1 µg/mL (≈ 0.701 µM)
MIC [3]: ≤ 0.06 µg/mL
ED50 [7]: 1.8 mg/kg

C[C@@H](c1ccccc1)C1NC(=O)CNC(=O)[C@H](CO)NC(=O)[C@@H]([C@@H](O)[C@@H]2CN=C(N)N2[C@H]2O[C@H](CO)[C@@H](O)[C@H](O)[C@@H]2O)NC(=O)[C@H]([C@@H](O)[C@@H]2CN=C(N)N2)NC(=O)[C@@H](Cc2ccc(O[C@H]3O[C@H](CO)[C@@H](O[C@H]4O[C@@H]5COC(Cc6ccccc6)O[C@H]5[C@H](O)[C@@H]4O)[C@H](O)[C@@H]3O)cc2)NC1=O (stereo not given in full)
ED50 [4]: 0.23 mg/kg
MIC [6]: 2 µg/mL (≈ 1.43 µM)
MIC [16]: ≤ 0.25 µg/mL
MIC [17]: 2 µg/mL (≈ 1.43 µM)
ED50 [7]: 1.04 mg/kg

C[C@@H](c1ccccc1)C1NC(=O)CNC(=O)[C@H](CO)NC(=O)[C@@H]([C@@H](O)[C@@H]2CN=C(N)N2[C@H]2O[C@H](CO)[C@@H](O)[C@H](O)[C@@H]2O)NC(=O)[C@H]([C@@H](O)[C@@H]2CN=C(N)N2)NC(=O)[C@@H](Cc2ccc(O[C@H]3O[C@H](CO)[C@@H](O[C@H]4O[C@H](CO)[C@@H](O)[C@H](O)[C@@H]4O)[C@H](O)[C@@H]3O)cc2)NC1=O (stereo not given in full)
ED50 [4]: 20 mg/kg
MIC [18]: > 128 µg/mL
MIC [6]: 128 µg/mL (≈ 98.8 µM)
MIC [3]: > 32 µg/mL

C[C@@H](c1ccccc1)C1NC(=O)CNC(=O)[C@H](CO)NC(=O)[C@@H]([C@@H](O)[C@@H]2CN=C(N)N2[C@H]2O[C@H](CO)[C@@H](O)[C@H](O)[C@@H]2O)NC(=O)[C@H]([C@@H](O)[C@@H]2CN=C(N)N2)NC(=O)[C@@H](Cc2ccc(O[C@H]3O[C@H](CO)[C@@H](O[C@H]4O[C@@H]5COC6(O[C@H]5[C@H](O)[C@@H]4O)C4CCCC6CCC4)[C@H](O)[C@@H]3O)cc2)NC1=O (stereo not given in full)
MIC [19]: 4 µg/mL (≈ 2.83 µM)
MIC [20]: 8 µg/mL (≈ 5.65 µM)
MIC [3]: ≤ 0.06 µg/mL

NC1=NC[C@@H]([C@H](O)[C@@H]2NC(=O)[C@@H](Cc3ccc(O[C@H]4O[C@H](CO)[C@@H](O[C@H]5O[C@@H]6COC7(O[C@H]6[C@H](O)[C@@H]5O)C5CC6CC(C5)CC7C6)[C@H](O)[C@@H]4O)cc3)NC(=O)C(CC3CCCCC3)NC(=O)CNC(=O)[C@H](CO)NC(=O)[C@@H]([C@@H](O)[C@@H]3CN=C(N)N3[C@H]3O[C@H](CO)[C@@H](O)[C@H](O)[C@@H]3O)NC2=O)N1 (stereo not given in full)
ED50 [4]: 0.08 mg/kg
MIC [15]: 1 µg/mL (≈ 0.704 µM)
MIC [5]: 2 µg/mL (≈ 1.41 µM)
MIC [21]: ≤ 0.12 µg/mL
MIC [3]: ≤ 0.06 µg/mL
MIC [12]: ≤ 0.12 µg/mL
MIC [22]: 0.25 µg/mL (≈ 0.176 µM)
ED50 [7]: 0.39 mg/kg

C[C@@H](c1ccccc1)C1NC(=O)CNC(=O)[C@H](CO)NC(=O)[C@@H]([C@@H](O)[C@@H]2CN=C(N)N2[C@H]2O[C@H](CO)[C@@H](O)[C@H](O)[C@@H]2O)NC(=O)[C@H]([C@@H](O)[C@@H]2CN=C(N)N2)NC(=O)[C@@H](Cc2ccc(O[C@H]3O[C@H](CO)[C@@H](O[C@H]4O[C@@H]5COC6(CCCCC6)O[C@H]5[C@H](O)[C@@H]4O)[C@H](O)[C@@H]3O)cc2)NC1=O (stereo not given in full)
MIC [19]: 4 µg/mL (≈ 2.91 µM)
MIC [23]: 1 µg/mL (≈ 0.727 µM)
MIC [20]: 8 µg/mL (≈ 5.82 µM)

CN[C@H](CC(C)C)C(=O)N[C@H]1C(=O)N[C@@H](CC(N)=O)C(=O)N[C@H]2C(=O)N[C@H]3C(=O)N[C@H](C(=O)N[C@H](C(=O)O)c4cc(O)cc(O)c4-c4cc3ccc4O)[C@H](O)c3ccc(c(Cl)c3)Oc3cc2cc(c3O[C@@H]2O[C@H](CO)[C@@H](O)[C@H](O)[C@H]2O[C@H]2C[C@](C)(N)[C@H](O)[C@H](C)O2)Oc2ccc(cc2Cl)[C@H]1O [VANCOMYCIN]
MIC [1]: < 2 µg/mL
ED50 [4]: 1 mg/kg
MIC [24]: ≤ 0.5 µg/mL
MIC [25]: 128 µg/mL (≈ 88.3 µM)
ED50 [7]: > 32 mg/kg
